Measured values: ChEMBL document CHEMBL5058577, “EUbOPEN Chemogenomics Library 2 (Multiplex)” (2022)

Tested on: HEK-293T
Assay: Multiplex assay against HEK293T
Assay type: toxicity, cell-based
Conditions: human
Outline: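 With compound added, live cells were imaged on a CQ1 microscope at 37°C and 5% CO2; staining with Hoechst33342, BioTracker Green Microtubule Cytoskeleton Dye, MitoTracker Red and Annexin V Alexa Fluor 680 had been done at seeding. The CellPathfinder machine-learning gating scheme split cells into Hoechst high-intensity objects or normal cells, normal cells into healthy, pyknosed or fragmented nuclei, and pyknosed cells into mitotic or apoptotic. The tubulin, mitochondrial-mass and membrane-permeability phenotypes are per cents of healthy-nucleus cells.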

[1] = 12 h, 1 µM, compound concentration 1 uM, replicate 1
[2] = 12 h, 1 µM, compound concentration 1 uM, replicate 2
[3] = 12 h, 10 µM, compound concentration 10 uM, replicate 1
[4] = 12 h, 10 µM, compound concentration 10 uM, replicate 2
[5] = 24 h, 1 µM, compound concentration 1 uM, replicate 1
[6] = 24 h, 1 µM, compound concentration 1 uM, replicate 2
[7] = 24 h, 10 µM, compound concentration 10 uM, replicate 1
[8] = 24 h, 10 µM, compound concentration 10 uM, replicate 2
[9] = 48 h, 1 µM, compound concentration 1 uM, replicate 1
[10] = 48 h, 1 µM, compound concentration 1 uM, replicate 2
[11] = 48 h, 10 µM, compound concentration 10 uM, replicate 1
[12] = 48 h, 10 µM, compound concentration 10 uM, replicate 2

`Cc1c(CC(=O)O)c2cccnc2n1Cc1ccc(S(C)(=O)=O)cc1C(F)(F)F` [FEVIPIPRANT] was tested, and the “Population Apoptotic (%)” value [1] was 27%, the “Population Fragmented Nuclei (%)” value [1] was 6% and the “Population Healthy Nuclei (%)” value [1] was 83%. The “Population Hoechst High Intensity Objects (%)” value [1] was 5%, the “Population Membrane Permeable-Phenotype (%)” value [1] was 0% and the “Population Mitochondria Different-Phenotype (%)” value [1] was 32%. For the same compound, the “Population Mitotic Cells (%)” value [1] was 72%, the “Population Normal (%)” value [1] was 94% and the “Population Pyknosed Nuclei (%)” value [1] was 9%. The “Population Tubulin-Different-Phenotype (%)” value [1] was 22%, the “Total Cell Count” value [1] was 471 and the “Population Apoptotic (%)” value [2] was 41%. For the same compound, the “Population Fragmented Nuclei (%)” value [2] was 7%, the “Population Healthy Nuclei (%)” value [2] was 79% and the “Population Hoechst High Intensity Objects (%)” value [2] was 7%. For the same compound, the “Population Mitochondria Different-Phenotype (%)” value [2] was 52%, the “Population Mitotic Cells (%)” value [2] was 58% and the “Population Normal (%)” value [2] was 92%. The “Population Pyknosed Nuclei (%)” value [2] was 12%, the “Population Tubulin-Different-Phenotype (%)” value [2] was 16% and the “Total Cell Count” value [2] was 370. The “Population Apoptotic (%)” value [3] was 33%, the “Population Fragmented Nuclei (%)” value [3] was 5% and the “Population Healthy Nuclei (%)” value [3] was 80%. For the same compound, the “Population Hoechst High Intensity Objects (%)” value [3] was 6%, the “Population Membrane Permeable-Phenotype (%)” value [3] was 0% and the “Population Mitochondria Different-Phenotype (%)” value [3] was 46%. The “Population Mitotic Cells (%)” value [3] was 66%, the “Population Normal (%)” value [3] was 93% and the “Population Pyknosed Nuclei (%)” value [3] was 13%. For the same compound, the “Population Tubulin-Different-Phenotype (%)” value [3] was 29%, the “Total Cell Count” value [3] was 417 and the “Population Apoptotic (%)” value [4] was 52%. For the same compound, the “Population Fragmented Nuclei (%)” value [4] was 11%, the “Population Healthy Nuclei (%)” value [4] was 75% and the “Population Hoechst High Intensity Objects (%)” value [4] was 10%. For the same compound, the “Population Mitochondria Different-Phenotype (%)” value [4] was 66%, the “Population Mitotic Cells (%)” value [4] was 47% and the “Population Normal (%)” value [4] was 89%. For the same compound, the “Population Pyknosed Nuclei (%)” value [4] was 12%, the “Population Tubulin-Different-Phenotype (%)” value [4] was 32% and the “Total Cell Count” value [4] was 303. For the same compound, the “Population Apoptotic (%)” value [5] was 22%, the “Population Fragmented Nuclei (%)” value [5] was 8% and the “Population Healthy Nuclei (%)” value [5] was 81%. For the same compound, the “Population Hoechst High Intensity Objects (%)” value [5] was 3%, the “Population Membrane Permeable-Phenotype (%)” value [5] was 1% and the “Population Mitochondria Different-Phenotype (%)” value [5] was 18%. For the same compound, the “Population Mitotic Cells (%)” value [5] was 77%, the “Population Normal (%)” value [5] was 96% and the “Population Pyknosed Nuclei (%)” value [5] was 10%. For the same compound, the “Population Tubulin-Different-Phenotype (%)” value [5] was 18%, the “Total Cell Count” value [5] was 637 and the “Population Apoptotic (%)” value [6] was 43%. For the same compound, the “Population Fragmented Nuclei (%)” value [6] was 7%, the “Population Healthy Nuclei (%)” value [6] was 82% and the “Population Hoechst High Intensity Objects (%)” value [6] was 4%. The “Population Membrane Permeable-Phenotype (%)” value [6] was 0%, the “Population Mitochondria Different-Phenotype (%)” value [6] was 37% and the “Population Mitotic Cells (%)” value [6] was 56%. For the same compound, the “Population Normal (%)” value [6] was 95%, the “Population Tubulin-Different-Phenotype (%)” value [6] was 14% and the “Total Cell Count” value [6] was 457. The “Population Apoptotic (%)” value [7] was 33%, the “Population Fragmented Nuclei (%)” value [7] was 8% and the “Population Healthy Nuclei (%)” value [7] was 80%. For the same compound, the “Population Hoechst High Intensity Objects (%)” value [7] was 5%, the “Population Membrane Permeable-Phenotype (%)” value [7] was 0% and the “Population Mitochondria Different-Phenotype (%)” value [7] was 31%. The “Population Mitotic Cells (%)” value [7] was 66%, the “Population Normal (%)” value [7] was 94% and the “Population Pyknosed Nuclei (%)” value [7] was 10%. For the same compound, the “Population Tubulin-Different-Phenotype (%)” value [7] was 20%, the “Total Cell Count” value [7] was 499 and the “Population Apoptotic (%)” value [8] was 50%. The “Population Fragmented Nuclei (%)” value [8] was 9%, the “Population Healthy Nuclei (%)” value [8] was 81% and the “Population Hoechst High Intensity Objects (%)” value [8] was 11%. The “Population Mitochondria Different-Phenotype (%)” value [8] was 44%, the “Population Mitotic Cells (%)” value [8] was 50% and the “Population Normal (%)” value [8] was 88%. For the same compound, the “Population Pyknosed Nuclei (%)” value [8] was 8%, the “Total Cell Count” value [8] was 334 and the “Population Apoptotic (%)” value [9] was 16%. The “Population Fragmented Nuclei (%)” value [9] was 13%, the “Population Healthy Nuclei (%)” value [9] was 79% and the “Population Hoechst High Intensity Objects (%)” value [9] was 1%. For the same compound, the “Population Membrane Permeable-Phenotype (%)” value [9] was 2%, the “Population Mitochondria Different-Phenotype (%)” value [9] was 12% and the “Population Mitotic Cells (%)” value [9] was 83%. For the same compound, the “Population Normal (%)” value [9] was 98%, the “Population Pyknosed Nuclei (%)” value [9] was 7% and the “Population Tubulin-Different-Phenotype (%)” value [9] was 12%. For the same compound, the “Total Cell Count” value [9] was 1065, the “Population Apoptotic (%)” value [10] was 20% and the “Population Fragmented Nuclei (%)” value [10] was 11%. The “Population Healthy Nuclei (%)” value [10] was 82%, the “Population Hoechst High Intensity Objects (%)” value [10] was 2% and the “Population Membrane Permeable-Phenotype (%)” value [10] was 0%. For the same compound, the “Population Mitochondria Different-Phenotype (%)” value [10] was 16%, the “Population Mitotic Cells (%)” value [10] was 79% and the “Population Normal (%)” value [10] was 97%. The “Population Pyknosed Nuclei (%)” value [10] was 6%, the “Population Tubulin-Different-Phenotype (%)” value [10] was 10% and the “Total Cell Count” value [10] was 713. For the same compound, the “Population Apoptotic (%)” value [11] was 29%, the “Population Fragmented Nuclei (%)” value [11] was 14% and the “Population Healthy Nuclei (%)” value [11] was 78%. The “Population Hoechst High Intensity Objects (%)” value [11] was 4%, the “Population Membrane Permeable-Phenotype (%)” value [11] was 0% and the “Population Mitochondria Different-Phenotype (%)” value [11] was 24%. The “Population Mitotic Cells (%)” value [11] was 70%, the “Population Normal (%)” value [11] was 95% and the “Population Pyknosed Nuclei (%)” value [11] was 7%. The “Population Tubulin-Different-Phenotype (%)” value [11] was 14%, the “Total Cell Count” value [11] was 794 and the “Population Apoptotic (%)” value [12] was 45%. For the same compound, the “Population Healthy Nuclei (%)” value [12] was 77%, the “Population Hoechst High Intensity Objects (%)” value [12] was 7% and the “Population Membrane Permeable-Phenotype (%)” value [12] was 1%. For the same compound, the “Population Mitochondria Different-Phenotype (%)” value [12] was 22%, the “Population Mitotic Cells (%)” value [12] was 55% and the “Population Normal (%)” value [12] was 92%. For the same compound, the “Population Pyknosed Nuclei (%)” value [12] was 8%, the “Population Tubulin-Different-Phenotype (%)” value [12] was 17% and the “Total Cell Count” value [12] was 491.
